Data: ChEMBL document CHEMBL1125009, “Variation in the aromatic ring of cromakalim: antihypertensive activity of pyranopyridines and 6-alkyl-2H-1-benzopyrans” (1990)

Key:
Assay type in all cases: functional, Artery
[1] = tested on: Rattus norvegicus; assay: The maximum fall in systolic blood pressure was determined at a dose of 10 mg/kg after oral administration in rats
In short: (§1)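 Conscious spontaneously hypertensive rats (Japanese Okamoto strain, 14–24 weeks old), used only if systolic pressure was >180 mmHg, six per dose level. Dosed by oral needle into the esophagus as a solution or suspension in 1% w/v methylcellulose. Systolic pressure was read by tail-cuff, each reading the mean of at least six recordings, before dosing and at intervals from 1 to 6 h. The maximum fall was taken.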

[2] = tested on: Rattus norvegicus; assay: The maximum fall in systolic blood pressure was determined at a dose of 3.0 mg/kg after oral administration in rats; in short: as §1
[3] = tested on: Rattus norvegicus; assay: The maximum fall in systolic blood pressure was determined at a dose of 0.3 mg/kg after oral administration in rats; in short: as §1
[4] = tested on: Rattus norvegicus; assay: The maximum fall in systolic blood pressure was determined at a dose of 1 mg/kg after oral administration in rats; in short: as §1
[5] = tested on: Rattus norvegicus; assay: The maximum fall in systolic blood pressure was determined at a dose of 1.0 mg/kg after oral administration in rats; in short: as §1
[6] = tested on: Rattus norvegicus; assay: The maximum fall in systolic blood pressure was determined at a dose of 0.1 mg/kg after oral administration in rats; in short: as §1
[7] = tested on: Rattus norvegicus; assay: The maximum fall in systolic blood pressure was determined at a dose of 3 mg/kg after oral administration in rats; in short: as §1
[8] = tested on: Rattus norvegicus; assay: The maximum fall in systolic blood pressure was determined at a dose of 10.0 mg/kg after oral administration in rats; in short: as §1

| SMILES | Max fall in blood pressure [3] | Max fall in blood pressure [5] | Max fall in blood pressure [7] | other results |
| --- | --- | --- | --- | --- |
| CC1(C)Oc2ncccc2[C@@H](N2CCCC2=O)[C@@H]1O | – | – | – | Max fall in blood pressure [1]: 5% |
| CC(=O)NC1c2cc(C)ccc2OC(C)(C)[C@H]1O (some centres not stated) | 9% | – | – | Max fall in blood pressure [2]: 20% |
| CC1(C)Oc2cnccc2[C@@H](N2CCCC2=O)[C@@H]1O | – | – | – | Max fall in blood pressure [4]: 7%; Max fall in blood pressure [1]: 41% |
| CC(=O)N[C@@H]1c2cnccc2OC(C)(C)[C@H]1O | 14% | 43% | – | – |
| CCc1ccc2c(c1)C(N1CCCC1=O)[C@H](O)C(C)(C)O2 (some centres not stated) | 11% | 54% | – | – |
| CC(C)c1ccc2c(c1)C(N1CCCC1=O)[C@H](O)C(C)(C)O2 (some centres not stated) | 17% | 36% | – | Max fall in blood pressure [2]: 60% |
| CC(C)(C)c1ccc2c(c1)C(N1CCCC1=O)[C@H](O)C(C)(C)O2 (some centres not stated) | 9% | 39% | – | Max fall in blood pressure [2]: 49% |
| CC1(C)Oc2ccncc2[C@@H](N2CCCCC2=O)[C@@H]1O | 55% | 56% | – | Max fall in blood pressure [6]: 24% |
| CC1(C)C=C(N2CCCCC2=O)c2cnccc2O1 | – | – | 37% | Max fall in blood pressure [4]: 14% |
| CC1(C)Oc2ccc(C(F)(F)F)cc2C(N2CCCC2=O)[C@@H]1O (some centres not stated) | 26% | – | – | Max fall in blood pressure [6]: 17% |
| CC1(C)Oc2ccncc2[C@@H](N2CCCC2=O)[C@@H]1O | – | – | 41% | Max fall in blood pressure [4]: 39% |
| CC1(C)Oc2ccc(-c3ccccc3)cc2C(N2CCCC2=O)[C@@H]1O (some centres not stated) | – | – | 14% | Max fall in blood pressure [8]: 20% |
| Cc1ccc2c(c1)C(N1CCCC1=O)[C@H](O)C(C)(C)O2 (some centres not stated) | – | – | 12% | Max fall in blood pressure [1]: 49% |
| CC1(C)Oc2ccc(C3CCCC3)cc2C(N2CCCC2=O)[C@@H]1O (some centres not stated) | – | 24% | – | Max fall in blood pressure [8]: 66% |
| CC1(C)Oc2cccnc2[C@@H](N2CCCC2=O)[C@@H]1O | – | – | – | Max fall in blood pressure [1]: 15% |
| Cc1ccc2c(c1)C(N1CCCCC1=O)[C@H](O)C(C)(C)O2 (some centres not stated) | 16% | 33% | 56% | – |
| CCCc1ccc2c(c1)C(N1CCCC1=O)[C@H](O)C(C)(C)O2 (some centres not stated) | – | – | 42% | Max fall in blood pressure [4]: 17% |
| CC1(C)Oc2cc[n+]([O-])cc2[C@@H](N2CCCCC2=O)[C@@H]1O | 39% | 68% | – | – |
| CC1(C)Oc2ccccc2C(N2CCCC2=O)[C@@H]1O (some centres not stated) | – | – | – | Max fall in blood pressure [1]: 49% |
| CC1(C)Oc2ccc(C#N)cc2C(N2CCCC2=O)C1O (configuration not stated) [CROMAKALIM] | 39% | 47% | – | Max fall in blood pressure [6]: 13% |
